Shown are actives, neighbours in structure and some others; about 3.5% of the full set was active somewhere.
MrgX1 agonist – agonists of human MrgX1 receptor; MrgX1-HEK293 cells, Fluo-4 calcium fluorescence, agonist mode; active compounds read high; B-score at 10 µM; hit rate 0.44% among 310,000; AID 588627;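 active = calcium response B-score plate-corrected fluorescence ratio at least 3 library SD, with starting fluorescence B-score inside 5 SD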
Target sequence (Q96LB2 whole entry, looked up): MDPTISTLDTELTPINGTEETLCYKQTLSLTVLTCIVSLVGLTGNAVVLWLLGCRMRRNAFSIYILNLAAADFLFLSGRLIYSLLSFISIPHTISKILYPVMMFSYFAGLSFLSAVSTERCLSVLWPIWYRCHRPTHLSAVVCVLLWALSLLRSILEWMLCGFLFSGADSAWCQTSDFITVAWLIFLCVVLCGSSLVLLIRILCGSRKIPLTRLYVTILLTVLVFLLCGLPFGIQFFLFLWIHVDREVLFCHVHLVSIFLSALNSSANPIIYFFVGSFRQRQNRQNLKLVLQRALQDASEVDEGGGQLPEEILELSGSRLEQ
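Assay system: stable human MrgX1 HEK293 cell line. Quantity: 15,000 cells per well. Schedule: cells plated overnight, dye loaded 0.5 h 37 °C, 0.5 h room temperature. Detection: Fluo-4 NW calcium-flux fluorescence, kinetic read. Read-out basis: peak-minus-minimum fluorescence over baseline, converted to B scores. Control set: positive and negative control wells on each plate.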
RGS4 act – RGS4 potentiation or activation | HEK293 M3R/inducible RGS4, carbachol calcium flux Fluo4; active compounds read low | B-score at 10 µM | hit rate 0.92% among 310,000 | AID 463111;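 active = B-score of the integrated calcium signal more than 4 SD below the library mean, with starting fluorescence not abnormally high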;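 also: negative B-score means reduced calcium response which marks RGS4 activation or potentiation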
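Material: Inducible-RGS4 HEK293 cells carrying M3 receptor; also added: carbachol at ECmax as muscarinic agonist stimulus; incubation: compound preincubation 20 min at room temperature before agonist; signal: Fluo4-AM (2 µM) calcium-flux fluorescence, kinetic read; measure: integrated calcium ratio converted to B score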
MrgX1 antag – human MrgX1 receptor antagonism, primary screen | MRGX1-HEK293 calcium flux, Fluo-4, BAM8-22 antagonism; active compounds read low | B-score at 10 µM | AID 588676 | Q96LB2 | hit rate 1.3% among 310,000;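 active = calcium-response B-score plate-corrected more than 3 library SD below zero, starting fluorescence within 5 deviations, no agonist response on first addition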;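 also: peak minus trough fluorescence over baseline after final BAM8-22 challenge near maximal dose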
RGS4 block – inhibitors of human RGS4. hit rate 0.45% among 310,000. B-score at 10 µM. HEK293 M3R/RGS4 inducible, Fluo-4 calcium flux; active compounds read high; triggered by carbachol at its EC20. P49798;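 active = B-score, a plate-corrected calcium signal, over three deviations above library mean, with baseline fluorescence within five deviations of library mean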;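 also: RGS4 expression induced by doxycycline in cells with stable M3 receptor; B-score is computed from the integrated fluorescence ratio over baseline after carbachol; higher B-score means a larger calcium signal and so more RGS4 inhibition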
Target sequence (P49798 whole entry, looked up): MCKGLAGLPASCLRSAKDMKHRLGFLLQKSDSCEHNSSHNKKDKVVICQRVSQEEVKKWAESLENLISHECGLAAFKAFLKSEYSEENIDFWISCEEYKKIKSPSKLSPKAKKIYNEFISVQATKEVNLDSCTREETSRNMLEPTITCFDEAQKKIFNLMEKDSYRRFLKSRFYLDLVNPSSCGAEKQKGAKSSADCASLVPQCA
MrgX1 allo act – human MrgX1 positive allosteric modulation, primary screen; hit rate 0.63% among 310,000; MrgX1-HEK293, Fluo-4 calcium flux, FDSS; active compounds read high; B-score at 10 µM;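 active = plate-corrected calcium response at least 3 library SD above typical, normal starting fluorescence, not activating the receptor alone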;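 also: compound read alongside a low EC10 to EC30 dose of BAM8-22 agonist; peak minus trough fluorescence over baseline measured at the second addition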
RGS4 act valid – RGS4 activation, validation assay; inhibition, % at 10 µM; hit rate 89% among 1,100; shares compounds with RGS4 act; HEK293 M3R/RGS4 inducible, carbachol calcium flux Fluo4;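 active = inhibition above 3 SD of the buffer control wells, cut at about 41% in these data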;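 also: signal is the integrated peak-minus-minimum Fluo4 fluorescence over baseline ratio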
M3R Ca counter – activity in cells without induced RGS4 expression; shares compounds with RGS4 act; HEK293 M3R non-induced RGS4, Fluo4 calcium flux; after carbachol challenge at its EC90; inhibition, % at 10 µM; hit rate 82% among 1,100; AID 602283;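 active = inhibition exceeding 3 SD of buffer-only control wells, cut at about 26% in these data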;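 also: percent drop in integrated peak-minus-baseline over baseline Fluo4 ratio after carbachol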
Starred values were filed as active, the others as inactive; i = inactive; nt = no result shown.

SMILES | MrgX1 agonist | RGS4 act | MrgX1 antag | RGS4 block | MrgX1 allo act | RGS4 act valid | M3R Ca counter
CC(=O)Nc1cc2c3c(c1)CC(=O)N3CCC2 | i | i | i | i | i | nt | nt
CCOC(=O)C1=C(COC(=O)/C=C/c2ccccc2F)NC(=O)NC1C (configuration not stated) | i | i | i | i | i | nt | nt
CNc1nc(C)nc(-n2nc(C)cc2C)n1 | i | i | i | i | i | nt | nt
Cc1ccc(S(=O)(=O)N(C)c2ccc(OCC(=O)Nc3nnc(C4CC4)s3)cc2)cc1 | nt | i | nt | i | nt | nt | nt
CCOC(=O)c1c(NC(=O)/C=C/C(=O)O)sc(C)c1-c1ccc(C(C)(C)C)cc1 | i | -11.7* | -5.17* | i | i | 92.5* | 89.8*
CCn1c(N2CCN(Cc3ccc([N+](=O)[O-])cc3)CC2)nc2ccccc21 | i | i | i | i | i | nt | nt
COc1cc(C(=O)CCN2CCC(c3ccccc3)C2)cc(OC)c1OC (configuration not stated) | i | i | i | i | i | nt | nt
CN(C)C(C)(C)C#CCC(c1ccccc1)c1ccccc1 | i | -8.23* | i | i | i | 90.5* | 59.3*
COc1ccc(NC(=O)CCCNC(=O)c2ccc(Cl)cc2)cc1OC | i | i | i | i | i | nt | nt
CCN(Cc1ccccc1)C(=O)C1CCN(S(=O)(=O)c2ccc3c(c2)OCCO3)CC1 | i | i | i | i | i | nt | nt
Cc1ccc(-c2nc3ccccn3c2NCc2ccc3c(c2)OCO3)cc1 | i | -9.51* | i | i | i | 89.0* | 70.8*
Cc1nc(Cl)c(N=Cc2cccc([N+](=O)[O-])c2)c(Cl)n1 | i | i | i | i | i | nt | nt
CCCNC(=O)N1C2=NC(C(=O)OC)=C(C(=O)OC)[C@@H]3N(Cc4ccccc4)c4ccccc4[C@]23C[C@H]1CO | i | i | i | i | i | nt | nt
OCCC1CN(Cc2ccc(-c3ccco3)cc2)CCN1Cc1ccsc1 (configuration not stated) | i | -7.74* | i | i | i | 73.5* | 83.8*
Cc1nn(Cc2ccccc2Cl)c(C)c1C(=O)NCC(c1cccs1)N1CCOCC1 (configuration not stated) | i | i | i | i | i | nt | nt
O=C(O)c1ccc(N/N=C/c2ccc(OC(=O)c3ccccc3Cl)cc2)cc1 | i | -14.1* | i | i | i | 0.0 | 0.0
Cc1ccc(COc2ccc(CNCCCN3CCCCCC3=O)cc2)cc1 | i | -12.2* | i | i | i | 93.0* | 65.3*
Cc1ccccc1C(=NCCCN(C)C)c1ccccc1C | i | -9.35* | i | i | i | 87.5* | 55.8*
O=C(OCC(=O)N1CCc2ccccc21)c1c2c(nc3ccccc13)CCCCC2 | i | -9.38* | i | i | i | 83.0* | 43.8*
CC[N+](C)(C)CC/C=C1/c2ccccc2Sc2ccc(Cl)cc21 | i | -12* | i | i | i | 93.5* | 93.3*
S=C(c1cn(Cc2ccc(Br)cc2)c2ccccc12)N1CCOCC1 | i | i | i | i | i | nt | nt
COc1ccc(C)cc1NC(=O)c1ccccc1NS(=O)(=O)c1cccc2cccnc12 | i | i | i | i | i | nt | nt
O=C(CN(C(=O)c1csnn1)c1ccccc1F)NCc1ccc2c(c1)OCO2 | i | i | i | i | i | nt | nt
CCC(=O)Nc1ccc(S(=O)(=O)N2CCc3ccccc32)cc1 | i | i | i | i | i | nt | nt
O=C(CN1CCN(Cc2ccccc2)CC1)NC(=O)NC1CCCCC1 | i | i | i | i | i | nt | nt
SMILES | MrgX1 agonist | RGS4 act | MrgX1 antag | RGS4 block | MrgX1 allo act | RGS4 act valid | M3R Ca counter
CC(C)C(C(=O)NC1CCCC1)N(CC1CCCO1)C(=O)CNS(=O)(=O)c1ccccc1 (configuration not stated) | i | i | i | i | i | nt | nt
O=S(=O)(Nc1ccccc1)c1ccc(-c2csnn2)cc1 | i | -8.39* | i | i | i | 63.0* | 83.8*
COc1ccc(-c2cc(C(F)(F)F)n3ncc(C(=O)NCc4ccco4)c3n2)cc1 | i | i | i | i | i | nt | nt
CN(Cc1ccc(F)cc1)C(=O)C(Cc1ccccc1)NC(=O)c1ccccc1 (configuration not stated) | i | i | i | i | i | nt | nt
COc1cccc([C@@H]2CC=C(C(=O)O)[C@H](c3cccc(Cl)c3)N2S(=O)(=O)c2ccc(C)cc2)c1 | i | nt | i | nt | i | nt | nt
C[N+]1(CCCOC(=O)C2(c3ccccc3)CCCC2)CCOCC1 | i | i | i | i | i | nt | nt
CN(C)CC#CCOC(c1ccccc1)c1ccccc1 | i | -8.93* | i | i | i | 92.5* | 71.8*
CCN(CC)CC#CCC(O)(c1ccccc1)c1ccccc1 | i | -7.69* | i | i | i | 90.0* | 51.8*
CN(C)CCCNC(=O)c1ccc(-c2nc(-c3ccc(Cl)cc3)cs2)cc1 | i | -8.19* | i | i | i | 96.5* | 97.8*
Nc1cc(=O)[nH]n1C1CCCC1 | i | i | i | i | i | nt | nt
COc1ccc(N2C(=O)CSC23C(=O)N2CCCc4cccc3c42)cc1 (configuration not stated) | i | -8.35* | i | i | i | 92.0* | 89.3*
CCOc1ncccc1C(=O)OCC(=O)Nc1cccc(S(N)(=O)=O)c1 | i | i | i | i | i | nt | nt
Cc1nc2ccccc2cc1C(=O)N(C)Cc1ccccc1 | i | i | i | i | i | nt | nt
CCN1CCN(S(=O)(=O)c2ccc(Cl)c(C(=O)NC(C)(C)C)c2)CC1 | i | i | i | i | i | nt | nt
O=C(COC(=O)C1CCN(c2ccc(C(F)(F)F)cn2)CC1)c1ccc(Cl)cc1 | i | -7.77* | i | i | i | 76.5* | 31.3*
CCOC(=O)C1CCCN(S(=O)(=O)CCNC(=O)c2cccc(OC)c2)C1 (configuration not stated) | i | i | i | i | i | nt | nt
CSc1n[nH]c(NC2=CC(=O)CCC2)n1 | i | -7.66* | i | i | i | 0.0 | 0.0
Cc1cccc(NC(=O)C2CCCN2S(=O)(=O)c2ccc(Cl)cc2)n1 (configuration not stated) | i | i | i | i | i | nt | nt

Assay outcomes as filed in PubChem.
